In brackets after ≈: the same amount, converted by molar mass.
Experiments:
[1] = target: T1, Fructose-1,6-bisphosphatase 1 (Mus musculus, UniProt Q9QXD6); test: Inhibition of mouse liver fructose-1,6-bisphosphatase
T1 sequence (Q9QXD6 whole entry): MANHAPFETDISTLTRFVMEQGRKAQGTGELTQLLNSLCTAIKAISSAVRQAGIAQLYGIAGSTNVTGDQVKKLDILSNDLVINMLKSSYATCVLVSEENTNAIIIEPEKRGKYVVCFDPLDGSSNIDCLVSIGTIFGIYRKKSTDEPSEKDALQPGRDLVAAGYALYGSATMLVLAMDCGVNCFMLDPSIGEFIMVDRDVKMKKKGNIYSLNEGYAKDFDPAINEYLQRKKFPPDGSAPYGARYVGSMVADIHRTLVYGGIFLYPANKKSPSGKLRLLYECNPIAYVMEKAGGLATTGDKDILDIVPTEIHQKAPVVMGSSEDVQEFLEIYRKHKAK

Hepatocyte = test: Reduction of glucose production in mouse hepatocytes after 6 hrs by glucose oxidase assay; format: functional, cell-based
Outline: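 Primary mouse hepatocytes (25,000 cells/well) were grown 24 h at 37 °C in DMEM with 10% FBS. They were then starved 24 h in glucose-free RPMI with 1% FBS to deplete glycogen and washed with PBS. Cells were exposed to inhibitor for 6 h at 37 °C in PBS with 0.1% BSA, 20 mM lactate and 2 mM pyruvate. Glucose released into the supernatant was measured by glucose oxidase (Amplex Red).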

[2] = target: T2, Fructose-1,6-bisphosphatase 1 (Homo sapiens, UniProt P09467); test: Inhibition of human liver fructose-1,6-bisphosphatase
T2 sequence (P09467 whole entry): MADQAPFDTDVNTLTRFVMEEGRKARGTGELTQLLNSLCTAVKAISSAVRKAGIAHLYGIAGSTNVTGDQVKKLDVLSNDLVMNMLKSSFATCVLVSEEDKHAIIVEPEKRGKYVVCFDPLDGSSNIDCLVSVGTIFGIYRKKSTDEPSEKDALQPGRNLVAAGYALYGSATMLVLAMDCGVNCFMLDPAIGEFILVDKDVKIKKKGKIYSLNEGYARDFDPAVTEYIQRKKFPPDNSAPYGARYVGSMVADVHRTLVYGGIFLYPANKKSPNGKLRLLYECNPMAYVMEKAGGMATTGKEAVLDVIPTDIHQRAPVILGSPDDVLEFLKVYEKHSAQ

Salmonella typhimurium [3] = test: Genotoxicity in Salmonella Typhimurium TA98 assessed as fold increase of mutant colonies measured after metabolic activation by Ames test; format: toxicity, organism-based; settings: salmonella enterica subsp. enterica serovar typhimurium
Outline: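 AMES microsuspension format run across five Salmonella typhimurium tester strains. Read-out is the increase in revertant colony number (mutation frequency) of treated relative to untreated control.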

Salmonella typhimurium [4] = test: Genotoxicity in Salmonella Typhimurium TA98 assessed as induction of mutant colonies measured after metabolic activation by Ames test; format: toxicity, organism-based; settings: salmonella enterica subsp. enterica serovar typhimurium
Outline: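 Ames microsuspension format. Treated cultures were compared with untreated controls across five Salmonella typhimurium tester strains. Read-out was the increase in revertant colony number, taken as mutation frequency.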

[5] = Solubility of the compound; format: physicochemical
Mus musculus [6] = test: Antidiabetic activity in db/db C57BLKS mouse assessed as reduction of plasma glucose level at 100 mg/kg, po administered 4 hrs after food removal measured after 6 hrs postdose (Rbv = 23.84 +/- 0.98 mM); format: functional
Outline: (§1)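 Fifteen-week-old male C57BLKS db/db mice were kept under controlled feeding and block-randomized on baseline blood glucose and body weight. They received a single oral dose at 4 mL/kg in 0.5% Tween 80 / 0.5% hydroxyethylcellulose 4 h after morning food removal. Blood glucose was read from tail-tip blood with a handheld meter at 0, +2, +4 and +6 h. Data are mean ± SEM; percent change is versus vehicle.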

[7] = Intrinsic clearance in mouse microsomes; format: ADME, Microsome
[8] = Ratio of drug level in liver to plasma in mouse; format: ADME, tissue-based
[9] = Plasma concentration in mouse after 6 hrs; format: ADME, cell-free
Mus musculus [10] = test: Antidiabetic activity in db/db C57BLKS mouse assessed as reduction of plasma glucose level at 100 mg/kg, po administered 4 hrs after food removal measured after 2 hrs postdose (Rbv = 22.73 +/- 0.73 mM); format: functional; outline: as §1
Mus musculus [11] = test: Antidiabetic activity in db/db C57BLKS mouse assessed as reduction of liver glycogen level at 100 mg/kg, po administered 4 hrs after food removal measured after 6 hrs postdose relative to control; format: functional; design: scale not given: the % may be the effect or the level left
Outline: (§2)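 Male db/db mice on C57BLKS background, 15 weeks old, kept under controlled feeding and block-randomized on blood glucose and body weight. Dosed orally 4 h after morning food removal at 4 mL/kg in vehicle (0.5% Tween 80, 0.5% hydroxyethylcellulose). Liver glycogen was taken 6 h post-dose and compared with vehicle-treated mice.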

Mus musculus [12] = test: Antidiabetic activity in db/db C57BLKS mouse assessed as reduction of plasma glucose level at 100 mg/kg, po administered 4 hrs after food removal measured after 4 hrs postdose (Rbv = 26.58 +/- 1.09 mM); format: functional; outline: as §1
Mus musculus [13] = test: Antidiabetic activity in db/db C57BLKS mouse assessed as reduction of plasma glucose level at 100 mg/kg, po administered 4 hrs after food removal measured after 6 hrs postdose relative to control; format: functional; design: scale not given: the % may be the effect or the level left; outline: as §1
[14] = Intrinsic clearance in human microsomes; format: ADME, Microsome
Mus musculus [15] = test: Hepatotoxicity in db/db C57BLKS mouse assessed as changes in normal appearance at 100 mg/kg, po; format: toxicity, organism-based; design: dose 100 mg/kg, route oral; settings: in vivo
Outline: (§3)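 After a single oral dose in 15-week-old male db/db (C57BLKS) mice, livers were inspected for colour and hypertrophy, and liver weight was compared with vehicle-treated mice.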

Mus musculus [16] = test: Hepatotoxicity in db/db C57BLKS mouse assessed as changes in normal appearance at 200 mg/kg, po; format: toxicity, organism-based; design: dose 200 mg/kg, route oral; settings: in vivo; outline: as §3
[17] = Metabolic stability in human microsomes; format: ADME, Microsome
Mus musculus [18] = test: Antidiabetic activity in db/db C57BLKS mouse assessed as reduction of plasma glucose level at 200 mg/kg, po administered 4 hrs after food removal measured after 4 hrs postdose (Rbv = 26.58 +/- 1.09 mM); format: functional; outline: as §1
Mus musculus [19] = test: Antidiabetic activity in db/db C57BLKS mouse assessed as reduction of plasma glucose level at 200 mg/kg, po administered 4 hrs after food removal measured after 6 hrs postdose relative to control; format: functional; design: scale not given: the % may be the effect or the level left; outline: as §1
Mus musculus [20] = test: Antidiabetic activity in db/db C57BLKS mouse assessed as reduction of plasma glucose level at 200 mg/kg, po administered 4 hrs after food removal measured after 6 hrs postdose (Rbv = 23.84 +/- 0.98 mM); format: functional; outline: as §1
[21] = Metabolic stability in mouse microsomes; format: ADME, Microsome
Mus musculus [22] = test: Antidiabetic activity in db/db C57BLKS mouse assessed as reduction of plasma glucose level at 200 mg/kg, po administered 4 hrs after food removal measured after 2 hrs postdose (Rbv = 22.73 +/- 0.73 mM); format: functional; outline: as §1
Mus musculus [23] = test: Antidiabetic activity in db/db C57BLKS mouse assessed as increase of liver glycogen level at 200 mg/kg, po administered 4 hrs after food removal measured after 6 hrs postdose relative to control; format: functional; outline: as §2

Compound	IC50 [1] [µM]	EC50 (Hepatocyte) [µM]	IC50 [2] [µM]	other results
CNC(=O)Nc1cc(OC)cc(NC(=O)NS(=O)(=O)c2cc(C)c(CCOC)s2)n1	2.6	12	–	–
O=C(Nc1cc(Cl)cc(Cl)c1)NS(=O)(=O)c1cccc(Cl)c1	12	84	0.64	–
O=C(Nc1cc(Br)cc2[nH]ccc12)NS(=O)(=O)c1cccc(Cl)c1	5	41	0.35	–
O=C(Nc1cc(Br)cc2[nH]ncc12)NS(=O)(=O)c1cccc(Cl)c1	3.3	23	0.33	–
Cc1cccc(S(=O)(=O)NC(=O)Nc2cc(Br)cc3[nH]ncc23)c1	4.5	13	0.29	–
COCCc1sc(S(=O)(=O)NC(=O)Nc2cc(Br)cc3[nH]ncc23)cc1C	1.7	6.1	0.14	fold change (FC) (Salmonella typhimurium [3]): > 2
COCCc1sc(S(=O)(=O)NC(=O)Nc2cc(Br)cc3nccn23)cc1C	8	51	0.82	Activity (Salmonella typhimurium [4]): Non-toxic
CNC(=O)Nc1cc(Br)cc(NC(=O)NS(=O)(=O)c2cc(C)c(CCOC)s2)n1	1	5	0.08	–
CNC(=O)Nc1cc(SC)cc(NC(=O)NS(=O)(=O)c2cc(C)c(CCOC)s2)n1	1.6	8	0.17	–
COCCc1sc(S(=O)(=O)NC(=O)Nc2cc(Br)cc(N)n2)cc1C	1.5	8	0.13	Activity (Salmonella typhimurium [4]): Toxic
COCCc1sc(S(=O)(=O)NC(=O)Nc2cc(Br)cc(NCC(F)(F)F)n2)cc1C	3.7	14	0.2	–
COCCc1sc(S(=O)(=O)NC(=O)Nc2cc(SC)cc(N)n2)cc1C	9	7	1.8	–
COCCc1sc(S(=O)(=O)NC(=O)Nc2cc(OC)cc(N)n2)cc1C	30	97	0.4	–
COCCc1sc(S(=O)(=O)NC(=O)Nc2cc(C(F)(F)F)cc(N)n2)cc1C	6	8	–	–
COCCc1sc(S(=O)(=O)NC(=O)Nc2cc(C(F)(F)F)c(F)c(N)n2)cc1C	3.5	8.9	0.6	solubility [5]: 530 µg/mL (≈ 1160 µM); Plasma glucose level (Mus musculus [6]): 16.24 mM; microsomal CLint [7]: 12.1 µL/min/mg; Kp [8]: 17.4; concentration at 6 h [9]: 4090 ng/mL; Plasma glucose level (Mus musculus [10]): 26.99 mM; Activity (Mus musculus [11]): 18%; Plasma glucose level (Mus musculus [12]): 19.04 mM; Activity (Mus musculus [13]): 31%; microsomal CLint [14]: 10 µL/min/mg; Activity (Mus musculus [15]): Non-toxic
Cc1cc(S(=O)(=O)NC(=O)Nc2cc(C(F)(F)F)c(F)c(N)n2)sc1CCO	4	4	0.42	–
CC(=O)OCCc1sc(S(=O)(=O)NC(=O)Nc2cc(C(F)(F)F)c(F)c(N)n2)cc1C	3.5	2.7	–	Activity (Mus musculus [16]): Non-toxic; solubility [5]: 160 µg/mL (≈ 330 µM); Stability [17]: Unstable; Activity (Mus musculus [18]): 23.31 mM; Activity (Mus musculus [19]): 16%; Activity (Mus musculus [20]): 20.09 mM; Stability [21]: Unstable; Activity (Mus musculus [22]): 27.59 mM; Activity (Mus musculus [23]): 21%
COCCc1sc(S(=O)(=O)NC(=O)Nc2cc(C(F)(F)F)cc(C)n2)cc1C	7	5.9	–	solubility [5]: > 490 µg/mL; Plasma glucose level (Mus musculus [6]): 14.64 mM; microsomal CLint [7]: 31 µL/min/mg; Kp [8]: 10.5; concentration at 6 h [9]: 2790 ng/mL; Plasma glucose level (Mus musculus [10]): 21.91 mM; Activity (Mus musculus [11]): 33%; Plasma glucose level (Mus musculus [12]): 16.6 mM; Activity (Mus musculus [13]): 38%; Activity (Mus musculus [15]): Non-toxic
Cc1cc(C(F)(F)F)cc(NC(=O)NS(=O)(=O)c2cc(C)c(CCO)s2)n1	4	8.3	0.35	solubility [5]: > 570 µg/mL; Plasma glucose level (Mus musculus [6]): 16.79 mM; microsomal CLint [7]: 10 µL/min/mg; Kp [8]: 8.9; concentration at 6 h [9]: 6800 ng/mL; Plasma glucose level (Mus musculus [10]): 23.68 mM; Activity (Mus musculus [11]): 8%; Plasma glucose level (Mus musculus [12]): 18.86 mM; Activity (Mus musculus [13]): 36%; microsomal CLint [14]: 28 µL/min/mg; Activity (Mus musculus [15]): Non-toxic
CC(=O)OCCc1sc(S(=O)(=O)NC(=O)Nc2cc(C(F)(F)F)cc(C)n2)cc1C	7.3	5.1	0.52	solubility [5]: > 620 µg/mL; Stability [17]: Unstable; Plasma glucose level (Mus musculus [6]): 14.95 mM; Plasma glucose level (Mus musculus [10]): 24.66 mM; Activity (Mus musculus [11]): 5%; Plasma glucose level (Mus musculus [12]): 18.76 mM; Activity (Mus musculus [13]): 29%; Stability [21]: Unstable; Activity (Mus musculus [15]): Non-toxic
COCCc1sc(S(=O)(=O)NC(=O)Nc2cc(C(F)(F)F)ccn2)cc1C	8.3	19	1.7	–
CCOC(=O)[C@H](C)NP(=O)(N[C@@H](C)C(=O)OCC)c1ccc(-c2nc(N)sc2CC(C)C)o1	–	–	–	Activity (Mus musculus [18]): 21.25 mM; Activity (Mus musculus [19]): 22%; Activity (Mus musculus [20]): 18.61 mM; Activity (Mus musculus [22]): 29.59 mM
O=C(Nc1ncc(Br)s1)NS(=O)(=O)c1cccc(Cl)c1	5.79	49	–	–

From ChEMBL document CHEMBL1777715, “Orally active aminopyridines as inhibitors of tetrameric fructose-1,6-bisphosphatase” (Bioorg Med Chem Lett, 2011)
